Assay [1] relates to HEK293. The assay can be described thus: Selectivity ratio for rat alpha3beta4 nAChR transfected in HEK293 cells to rat alpha4beta2 nAChR transfected in HEK293 cells. Format: cell-based.
The target in assay [2] is T1, Neuronal acetylcholine receptor; alpha4/beta2 (Rattus norvegicus, UniProt P09483+P12390). The experiment in a line: Displacement of [3H]epibatidine from rat alpha4beta2 nAChR transfected in HEK293 cells after 2 hrs by beta-plate counting analysis. Format: cell-based. Summed up:
(§1)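 Cell lines KXα3β4R2 and KXα4β2R2 (rat receptors) were used. Membranes were prepared by homogenizing cells in 50 mM Tris pH 7.4 and centrifuging twice at 20000g. They were incubated 2 h at room temperature with 0.3 nM [3H]epibatidine plus test sample, then filtered on PEI-soaked glass fiber and counted. Nonspecific binding was defined by 1 µM AT-1001 or 0.1 µM epibatidine. Ki was obtained by Cheng–Prusoff; runs were in triplicate, at least twice.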

Assay [3] addresses Neuronal acetylcholine receptor; alpha3/beta4 (Rattus norvegicus, UniProt P04757+P12392). The assay can be described thus: Displacement of [3H]epibatidine from rat alpha3beta4 nAChR transfected in HEK293 cells after 2 hrs by beta-plate counting analysis. Format: cell-based. Summed up:
as §1
In general terms: Loss of bound radioactivity is the signal in a displacement assay; it reports binding, not function.

The species entered for assay [4] is Rattus norvegicus. The assay can be described thus: Selectivity ratio of Ki for rat alpha3beta4 nAChR to Ki for rat alpha4beta2 nAChR. Summed up:
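Selectivity was calculated from [3H]epibatidine-binding Ki values as (Ki α3β4 − Ki α4β2)/Ki α4β2.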

In assay [5] the target is T1, Neuronal acetylcholine receptor; alpha4/beta2. The assay can be described thus: Antagonist activity at rat alpha4beta2 nAChR transfected in HEK293 cells after 10 mins by fluorescence assay in presence of nicotine. Format: cell-based. Summed up:
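Transfected HEK cells were seeded at 4000/well the day before and loaded with blue membrane-potential dye in HBSS/20 mM HEPES pH 7.4 at 37 °C for 20 min. […] Fluorescence (ex 530, em 550–580) was recorded every 3 s for 120 s on a FlexStation.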

The structures appear in SMILES notation. pIC50, pKi: −log10 of the molar value.

As usually defined, the pKi is −log10 of the Ki, conventionally taken in molar units. As a reminder, the pIC50 is −log10 of the IC50, conventionally taken in molar units.

Sequence of Neuronal acetylcholine receptor; alpha3/beta4 (P04757 whole entry): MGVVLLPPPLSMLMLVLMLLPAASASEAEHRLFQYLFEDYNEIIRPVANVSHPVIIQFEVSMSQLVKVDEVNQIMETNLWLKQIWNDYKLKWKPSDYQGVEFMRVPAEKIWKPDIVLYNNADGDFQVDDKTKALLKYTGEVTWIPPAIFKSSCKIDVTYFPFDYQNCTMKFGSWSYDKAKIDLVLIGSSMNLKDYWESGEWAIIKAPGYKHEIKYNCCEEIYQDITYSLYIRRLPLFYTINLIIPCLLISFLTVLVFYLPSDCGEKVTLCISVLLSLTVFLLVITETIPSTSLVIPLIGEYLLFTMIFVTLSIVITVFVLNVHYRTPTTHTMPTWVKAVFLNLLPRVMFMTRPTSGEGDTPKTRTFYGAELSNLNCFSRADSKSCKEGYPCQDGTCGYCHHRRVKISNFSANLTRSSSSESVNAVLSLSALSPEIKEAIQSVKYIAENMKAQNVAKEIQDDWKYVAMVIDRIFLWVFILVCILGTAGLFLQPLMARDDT
Sequence of Neuronal acetylcholine receptor; alpha3/beta4 (P12392 whole entry): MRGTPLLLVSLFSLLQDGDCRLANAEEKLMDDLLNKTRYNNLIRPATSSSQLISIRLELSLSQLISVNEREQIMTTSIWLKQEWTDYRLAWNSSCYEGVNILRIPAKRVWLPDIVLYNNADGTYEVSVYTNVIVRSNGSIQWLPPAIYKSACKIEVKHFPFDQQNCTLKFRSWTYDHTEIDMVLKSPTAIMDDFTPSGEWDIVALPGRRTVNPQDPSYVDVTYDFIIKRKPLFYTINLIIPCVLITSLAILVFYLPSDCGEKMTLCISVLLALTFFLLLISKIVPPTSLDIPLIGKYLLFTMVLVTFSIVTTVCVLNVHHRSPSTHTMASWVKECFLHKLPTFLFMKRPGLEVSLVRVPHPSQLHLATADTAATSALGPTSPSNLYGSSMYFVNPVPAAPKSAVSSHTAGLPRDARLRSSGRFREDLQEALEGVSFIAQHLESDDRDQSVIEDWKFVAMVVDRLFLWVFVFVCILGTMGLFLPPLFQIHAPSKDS
T1 sequence (P09483 whole entry): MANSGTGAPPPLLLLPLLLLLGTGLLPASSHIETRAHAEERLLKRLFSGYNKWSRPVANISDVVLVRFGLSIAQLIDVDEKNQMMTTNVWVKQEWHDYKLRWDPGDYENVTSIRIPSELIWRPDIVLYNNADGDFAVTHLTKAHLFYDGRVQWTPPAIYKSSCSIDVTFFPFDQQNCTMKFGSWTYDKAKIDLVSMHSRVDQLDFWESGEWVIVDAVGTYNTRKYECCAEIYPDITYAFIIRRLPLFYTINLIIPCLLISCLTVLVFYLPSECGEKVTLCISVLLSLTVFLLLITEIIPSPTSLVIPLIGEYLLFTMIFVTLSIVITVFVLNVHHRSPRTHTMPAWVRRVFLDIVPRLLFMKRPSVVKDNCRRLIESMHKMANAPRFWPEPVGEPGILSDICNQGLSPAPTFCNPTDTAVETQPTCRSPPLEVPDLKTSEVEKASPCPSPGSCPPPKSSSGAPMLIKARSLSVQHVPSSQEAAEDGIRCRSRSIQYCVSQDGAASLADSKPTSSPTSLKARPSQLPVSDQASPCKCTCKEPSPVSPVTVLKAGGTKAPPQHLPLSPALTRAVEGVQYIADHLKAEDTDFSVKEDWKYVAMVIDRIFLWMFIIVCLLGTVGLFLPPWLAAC
T1 sequence (P12390 whole entry): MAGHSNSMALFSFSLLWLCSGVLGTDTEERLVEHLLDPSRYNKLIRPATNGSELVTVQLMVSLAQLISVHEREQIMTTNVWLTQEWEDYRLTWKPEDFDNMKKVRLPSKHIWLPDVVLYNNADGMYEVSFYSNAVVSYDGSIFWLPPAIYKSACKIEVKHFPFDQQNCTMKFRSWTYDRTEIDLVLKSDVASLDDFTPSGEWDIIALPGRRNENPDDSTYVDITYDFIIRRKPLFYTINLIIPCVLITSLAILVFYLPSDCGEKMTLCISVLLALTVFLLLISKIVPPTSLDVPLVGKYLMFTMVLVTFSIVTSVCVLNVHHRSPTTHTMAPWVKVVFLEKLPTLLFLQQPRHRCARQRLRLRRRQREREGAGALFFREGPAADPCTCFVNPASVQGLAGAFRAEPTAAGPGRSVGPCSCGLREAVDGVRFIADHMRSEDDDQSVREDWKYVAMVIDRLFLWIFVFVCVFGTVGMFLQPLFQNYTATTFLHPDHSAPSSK

Regarding `N=C1NC[C@H](CCCCN2C[C@@H](CC3CCCCC3)N(CCc3cccc(Br)c3)C2=N)N1CCc1cccc(F)c1`, in assay [1], the Selectivity ratio amounted to 4.8.

`N=C1NC[C@H](CCCCN2C[C@@H](Cc3ccccc3)N(CCc3cccc(Br)c3)C2=N)N1CCc1cccc(F)c1`: the Selectivity ratio in assay [1] was 10.1.

In the case of `CCCCCCCN1C(=N)NC[C@@H]1CCCCN1C[C@@H](Cc2ccccc2)N(CCc2cccc(Br)c2)C1=N`, in assay [1], the Selectivity ratio is 4.8. Further, the negative-log Ki (pKi) was 5.60 in assay [2] and 4.84 in assay [3].

`N=C1NC[C@H](CCCCN2C[C@@H](Cc3ccc4ccccc4c3)N(CCc3cccc(Br)c3)C2=N)N1CCc1ccc(Cl)c(Cl)c1`: in assay [1], the Selectivity ratio was 0.6.

Regarding `CC(C)(C)C1CCC(CN2C(=N)N(CCCC[C@H]3CNC(=N)N3CCc3cccnc3)C[C@@H]2Cc2ccccc2)CC1` (stereo partly drawn), the Ratio Ki in assay [4] was found to be 74.

In the case of `N=C1NC[C@H](CCCCN2C[C@H](Cc3ccc4ccccc4c3)N(CCc3ccc(Br)cc3)C2=N)N1CCc1ccc(Cl)c(Cl)c1`, the Selectivity ratio in assay [1] is -0.1.

As for `CC(C)(C)C1CCC(CN2CCN(CCCC[C@@H]3CNC(=N)N3CCc3cccnc3)C2=N)CC1` (stereo partly drawn), the Ratio Ki in assay [4] is 23. For the same molecule, the pIC50 in assay [5] was 5.53. The values for the negative-log Ki (pKi) in assay [2] and in assay [3] were 5.65 and 4.28, respectively.

In the case of `N=C1N(CCCC[C@H]2CN=C(N)N2CCc2ccc(Cl)c(Cl)c2)C[C@H](Cc2ccc3ccccc3c2)N1CCc1ccc(Br)cc1`, the pKi is 5.51 in assay [2] and 5.57 in assay [3].

Regarding `CCCCCCCN1C(N)=NC[C@@H]1CCCCN1C[C@@H](Cc2ccccc2)N(CC2CCC(C(C)(C)C)CC2)C1=N` (stereo partly drawn), the values for the pKi in assay [2] and in assay [3] were 5.57 and 4.26, respectively.

For the molecule `N=C1NC[C@H](CCCCN2C[C@H](Cc3ccc4ccccc4c3)N(CCc3cccc(Br)c3)C2=N)N1CCc1ccc(Cl)c(Cl)c1`, the Selectivity ratio in assay [1] came to 0.8.

On to `N=C1N(CCCC[C@H]2CN=C(N)N2CCc2ccc(Cl)c(Cl)c2)C[C@@H](Cc2ccc3ccccc3c2)N1CCc1ccc(Cl)c(Cl)c1`, for which the negative-log Ki (pKi) in assay [2] was 4.32; in assay [3] it was 3.46.

`CCCCCCCN1C(=N)NC[C@@H]1CCCCN1C[C@@H](Cc2ccccc2)N(CC2CCC(C(C)(C)C)CC2)C1=N` (stereo partly drawn): the Selectivity ratio in assay [1] was 19.3.

`CC(C)CCCN1C(=N)NC[C@@H]1CCCCN1C[C@@H](CC2CCCCC2)N(CC2CCC(C(C)(C)C)CC2)C1=N` (stereo partly drawn): the Selectivity ratio in assay [1] amounted to 21.2.

Turning to `CC(C)CCCN1C(N)=NC[C@@H]1CCCCN1C[C@@H](CC2CCCCC2)N(CC2CCC(C(C)(C)C)CC2)C1=N` (stereo partly drawn), the pKi was 5.46 in assay [2] and 4.11 in assay [3].

For the molecule `N=C1NC[C@H](CCCCN2C[C@@H](Cc3ccc4ccccc4c3)N(CCc3ccc(Cl)c(Cl)c3)C2=N)N1CCc1ccc(Cl)c(Cl)c1`, the Selectivity ratio in assay [1] turned out to be 6.3.

Turning to `CC(C)(C)C1CCC(CN2C(=N)N(CCCC[C@H]3CNC(=N)N3CCc3cccnc3)C[C@@H]2CC2CCCCC2)CC1` (stereo partly drawn), in assay [4], the Ratio Ki is 128.

Regarding `CCCCCCCN1C(N)=NC[C@@H]1CCCCN1C[C@@H](CC2CCCCC2)N(CC2CCC(C(C)(C)C)CC2)C1=N` (stereo partly drawn), the negative-log Ki (pKi) is 5.41 in assay [2] and 4.26 in assay [3].

As to `CCCCCCCN1C(=N)NC[C@@H]1CCCCN1C[C@@H](CC2CCCCC2)N(CCc2cccc(Br)c2)C1=N`, in assay [1], the Selectivity ratio is 7.2.

On to `CC(C)CCCN1C(=N)NC[C@@H]1CCCCN1C[C@@H](Cc2ccccc2)N(CCc2cccc(Br)c2)C1=N`, for which the Selectivity ratio in assay [1] was 17.5. Moreover, the negative logarithm of the Ki (pKi) in assay [2] was 5.59; in assay [3], 4.32.

With `CC(C)(C)C1CCC(CN2C(=N)N(CCCC[C@H]3CN=C(N)N3CCc3cccnc3)C[C@H]2CC2CCCCC2)CC1` (stereo partly drawn), in assay [5], the pIC50 is 5.55. The pKi in assay [2] is 6.47; in assay [3], 4.22.

On to `CC(C)(C)C1CCC(CN2C(=N)N(CCCC[C@H]3CN=C(N)N3CCc3cccnc3)C[C@@H]2CC2CCCCC2)CC1` (stereo partly drawn), for which the pIC50 in assay [5] was 5.47. Also, the pKi was 6.21 in assay [2] and 4.11 in assay [3].

Take `CC(C)(C)C1CCC(CN2C(=N)N(CCCC[C@@H]3CNC(=N)N3CCc3cccnc3)C[C@H]2CC2CCCCC2)CC1` (stereo partly drawn): the Ratio Ki in assay [4] is 130. Further, the pIC50 in assay [5] is 5.77. For the same molecule, the negative logarithm of the Ki (pKi) in assay [2] was 6.59; in assay [3], 4.48.

With `CC(C)(C)C1CCC(CN2CCN(CCCC[C@H]3CN=C(N)N3CCc3cccnc3)C2=N)CC1` (stereo partly drawn), in assay [5], the pIC50 is 5.55. Further, the pKi is 6.36 in assay [2] and 4.56 in assay [3].

As to `N=C1N(CCCC[C@H]2CN=C(N)N2CCc2ccc(Cl)c(Cl)c2)C[C@H](Cc2ccc3ccccc3c2)N1CCc1cccc(Br)c1`, the pKi in assay [2] was 4.36; in assay [3], 4.12.

Turning to `CC(C)(C)C1CCC(CN2C(=N)N(CCCC[C@@H]3CNC(=N)N3CCc3cccnc3)C[C@H]2Cc2ccccc2)CC1` (stereo partly drawn), in assay [4], the Ratio Ki worked out at 206. Also, the pIC50 in assay [5] is 5.52. Besides, the negative-log Ki (pKi) was 6.51 in assay [2] and 4.20 in assay [3].

As to `N=C1N(CCCC[C@H]2CN=C(N)N2CCc2cccc(F)c2)C[C@@H](Cc2ccccc2)N1CCc1cccc(Br)c1`, the pKi in assay [2] is 5.74; in assay [3] it was 4.69.

Take `CC(C)(C)C1CCC(CN2C(=N)N(CCCC[C@H]3CNC(=N)N3CCc3cccc(F)c3)C[C@H]2Cc2ccccc2)CC1` (stereo partly drawn): in assay [4], the Ratio Ki turned out to be 39. In assay [5], the pIC50 is 4.58. Further, the Selectivity ratio in assay [1] was found to be 19. The pKi in assay [2] was 5.80; in assay [3], 4.21.

As to `CC(C)(C)C1CCC(CN2C(=N)N(CCCC[C@H]3CNC(=N)N3CCc3cccc(F)c3)C[C@H]2CC2CCCCC2)CC1` (stereo partly drawn), the Ratio Ki in assay [4] came out at 24. Further, the Selectivity ratio in assay [1] was determined as 25.9.

As for `N=C1N(CCCC[C@H]2CN=C(N)N2CCc2ccc(Cl)c(Cl)c2)C[C@H](Cc2ccc3ccccc3c2)N1CCc1ccc(Cl)c(Cl)c1`, the pKi is 3.74 in assay [2] and 4.00 in assay [3].

Take `CC(C)(C)C1CCC(CN2C(=N)N(CCCC[C@H]3CNC(=N)N3CCc3cccnc3)C[C@H]2CC2CCCCC2)CC1` (stereo partly drawn): the Ratio Ki in assay [4] was determined as 176.

Consider `CC(C)CCCN1C(N)=NC[C@@H]1CCCCN1C[C@@H](CC2CCCCC2)N(CCc2cccc(Br)c2)C1=N`, for which the pKi in assay [2] was 5.48; in assay [3] it was 4.43.

For `CC(C)CCCN1C(N)=NC[C@@H]1CCCCN1C[C@@H](Cc2ccccc2)N(CC2CCC(C(C)(C)C)CC2)C1=N` (stereo partly drawn), the pKi was 5.64 in assay [2] and 4.16 in assay [3].

With `CCCCCCCN1C(N)=NC[C@@H]1CCCCN1C[C@@H](CC2CCCCC2)N(CCc2cccc(Br)c2)C1=N`, the pKi in assay [2] is 5.55; in assay [3], 4.63.

For `CO[C@H]1CC=C2CCN3CCC4=C(CC(=O)OC4)[C@]23C1`, the pIC50 in assay [5] was 6.20. Moreover, the pKi in assay [2] is 6.31; in assay [3] it was less than 5.00.

Turning to `CC(C)CCCN1C(=N)NC[C@@H]1CCCCN1C[C@@H](Cc2ccccc2)N(CC2CCC(C(C)(C)C)CC2)C1=N` (stereo partly drawn), in assay [1], the Selectivity ratio was determined as 28.5.

Consider `N=C1N(CCCC[C@H]2CN=C(N)N2CCc2ccc(Cl)c(Cl)c2)C[C@@H](Cc2ccc3ccccc3c2)N1CCc1cccc(Br)c1`, for which the pKi in assay [2] was 5.72; in assay [3], 5.52.

Take `CC(C)CCCN1C(=N)NC[C@@H]1CCCCN1C[C@@H](CC2CCCCC2)N(CCc2cccc(Br)c2)C1=N`: the Selectivity ratio in assay [1] amounted to 10.2.

On to `N=C1N(CCCC[C@H]2CN=C(N)N2CCc2ccc(Cl)c(Cl)c2)C[C@@H](Cc2ccc3ccccc3c2)N1CCc1ccc(Br)cc1`, for which the pKi in assay [2] is 5.60; in assay [3] it was 5.40.

As for `N=C1N(CCCC[C@H]2CN=C(N)N2CCc2cccc(F)c2)C[C@@H](CC2CCCCC2)N1CCc1cccc(Br)c1`, the pKi in assay [2] was 5.46; in assay [3], 4.70.

On to `CC(C)(C)C1CCC(CN2CCN(CCCC[C@H]3CNC(=N)N3CCc3cccnc3)C2=N)CC1` (stereo partly drawn), for which the Ratio Ki in assay [4] was determined as 64.

For the molecule `CCCCCCCN1C(=N)NC[C@@H]1CCCCN1C[C@@H](CC2CCCCC2)N(CC2CCC(C(C)(C)C)CC2)C1=N` (stereo partly drawn), the Selectivity ratio in assay [1] stood at 13.2.

In the case of `N=C1NC[C@H](CCCCN2C[C@@H](Cc3ccc4ccccc4c3)N(CCc3ccc(Br)cc3)C2=N)N1CCc1ccc(Cl)c(Cl)c1`, in assay [1], the Selectivity ratio was 0.6.

Turning to `CC(C)(C)C1CCC(CN2C(=N)N(CCCC[C@H]3CN=C(N)N3CCc3cccc(F)c3)C[C@H]2CC2CCCCC2)CC1` (stereo partly drawn), in assay [5], the negative logarithm of the IC50 (pIC50) was 5.27. For the same molecule, the pKi in assay [2] was 5.43; in assay [3], 4.05.

In the case of `CC(C)(C)C1CCC(CN2C(=N)N(CCCC[C@H]3CN=C(N)N3CCc3cccnc3)C[C@@H]2Cc2ccccc2)CC1` (stereo partly drawn), the pIC50 in assay [5] is 5.83. In addition, the negative logarithm of the Ki (pKi) in assay [2] was 6.49; in assay [3], 4.62.
